From ChEMBL document CHEMBL1777723, “Design, synthesis, and evaluation of bromo-retrochalcone derivatives as protein tyrosine phosphatase 1B inhibitors” (Bioorg Med Chem Lett, 2011)

Columns and labels:
[1] = molecular target: T1, Tyrosine-protein phosphatase non-receptor type 1 (Homo sapiens, UniProt P18031); test: (§1) Inhibition of recombinant human PTP1B using p-nitrophenyl phosphate as substrate after 30 mins
T1 sequence (P18031 whole entry): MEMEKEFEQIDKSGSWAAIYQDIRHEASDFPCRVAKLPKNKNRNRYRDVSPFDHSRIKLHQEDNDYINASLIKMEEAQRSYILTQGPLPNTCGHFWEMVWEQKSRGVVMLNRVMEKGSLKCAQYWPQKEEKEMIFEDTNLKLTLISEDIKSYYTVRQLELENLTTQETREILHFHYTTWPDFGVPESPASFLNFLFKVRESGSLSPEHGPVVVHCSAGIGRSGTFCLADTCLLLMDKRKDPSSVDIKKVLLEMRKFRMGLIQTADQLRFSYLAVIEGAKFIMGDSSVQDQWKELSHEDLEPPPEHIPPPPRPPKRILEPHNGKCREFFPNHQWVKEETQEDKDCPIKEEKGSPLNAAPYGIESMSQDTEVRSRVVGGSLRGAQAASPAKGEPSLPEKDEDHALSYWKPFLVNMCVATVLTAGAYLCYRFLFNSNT
In short: (§2)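 Reaction buffer: 10 citrate pH […], 0.1 M NaCl, 1 mM EDTA, 1 mM dithiothreitol. Enzyme and sample were added with 50 of 4 mM pNPP substrate stock, incubated 30 min at 37 °C, then quenched with 10 N NaOH.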

[2] = molecular target: T2, Tyrosine-protein phosphatase non-receptor type 1 (Homo sapiens) (UniProt P18031); test: as §1; in short: as §2
T2 sequence (whole entry): T1 sequence (P18031 whole entry)

C=CCN(CC=C)c1cccc(C(=O)/C=C/c2cc(Br)c(O)cc2OC)c1
IC50 [1]: 4.5 µM | inhibition [2]: Dose-dependent effect

C=C(C)C(C)c1cc(C(=O)/C=C/c2cc(Br)c(O)cc2O)ccc1OC (stereo unspecified)
IC50 [1]: 2.6 µM | inhibition [2]: Dose-dependent effect

COc1cc(O)c(Br)cc1/C=C/C(=O)c1cccc(N)c1
IC50 [1]: 6.8 µM | inhibition [2]: Dose-dependent effect

COc1cc(O)c(Br)cc1/C=C/C(=O)c1ccc(OC(=O)c2ccc(C(C)(C)C)cc2)cc1
IC50 [1]: 2.4 µM | inhibition [2]: Dose-dependent effect

COc1cccc(C(=O)/C=C/c2cc(Br)c(O)cc2OC)c1
IC50 [1]: 11.1 µM | inhibition [2]: Dose-dependent effect

COc1cc(O)c(Br)cc1/C=C/C(=O)c1cccc(N(C)C)c1
IC50 [1]: 26.4 µM | inhibition [2]: Dose-dependent effect

CCOC(=O)COc1ccc(C(=O)/C=C/c2cc(Br)c(O)cc2OC)cc1
IC50 [1]: 15.2 µM | inhibition [2]: Dose-dependent effect

COc1cc(O)c(Br)cc1/C=C/C(=O)c1cccc(NS(C)(=O)=O)c1
IC50 [1]: 11.3 µM | inhibition [2]: Dose-dependent effect

COc1cc(O)c(Br)cc1/C=C/C(=O)c1ccc(N2CCOCC2)cc1
IC50 [1]: 8 µM | inhibition [2]: Dose-dependent effect

C=CCN(CC=C)c1ccccc1C(=O)/C=C/c1cc(Br)c(O)cc1OC
IC50 [1]: 3.5 µM | inhibition [2]: Dose-dependent effect

C=C(C)C(C)c1cc(C(=O)/C=C/c2cc(Br)c(O)cc2OC)ccc1OC (stereo unspecified)
IC50 [1]: 1.9 µM | inhibition [2]: Dose-dependent effect

COc1cc(O)c(Br)cc1/C=C/C(=O)c1ccc(OS(C)(=O)=O)cc1
IC50 [1]: 18.4 µM | inhibition [2]: Dose-dependent effect

COc1cc(O)c(Br)cc1/C=C/C(=O)c1ccccc1N(C)C
IC50 [1]: 13.9 µM | inhibition [2]: Dose-dependent effect

COc1cc(O)c(Br)cc1/C=C/C(=O)c1ccc(OCC=C(C)C)cc1
IC50 [1]: 3.5 µM | inhibition [2]: Dose-dependent effect

COc1cc(O)c(Br)cc1/C=C/C(=O)c1ccc(OCCCC(=O)O)cc1
IC50 [1]: 30 µM | inhibition [2]: Dose-dependent effect

COc1ccc(C(=O)/C=C/c2cc(Br)c(O)cc2OC)cc1
IC50 [1]: 9.9 µM | inhibition [2]: Dose-dependent effect

CCCCOc1ccc(C(=O)/C=C/c2cc(Br)c(O)cc2OC)cc1
IC50 [1]: 4.2 µM | inhibition [2]: Dose-dependent effect

C=CCc1cc(C(=O)/C=C/c2cc(Br)c(O)cc2OC)ccc1OC
IC50 [1]: 5.3 µM | inhibition [2]: Dose-dependent effect

COc1cc(O)c(Br)cc1/C=C/C(=O)c1ccc(OC(=O)c2ccccc2)cc1
IC50 [1]: 4.9 µM | inhibition [2]: Dose-dependent effect

COc1cc(O)c(Br)cc1/C=C/C(=O)c1ccc(OCc2ccccc2)cc1
IC50 [1]: 2.9 µM | inhibition [2]: Dose-dependent effect

C=C(C)C(C)c1cc(C(=O)/C=C/c2cc(Br)c(O)cc2OC)ccc1O (stereo unspecified)
IC50 [1]: 6.9 µM | inhibition [2]: Dose-dependent effect

C=C(C)[C@H](C)c1cc(/C=C/C(=O)c2ccc(O)cc2)c(OC)cc1O [LICOCHALCONE E]
IC50 [1]: 20.7 µM

C=C(C)C(C)c1cc(C(=O)/C=C/c2cc(Br)c(OC3CCCCO3)cc2OC)ccc1O (stereo unspecified)
IC50 [1]: 10.3 µM | inhibition [2]: Dose-dependent effect

C=C(C)C(C)c1cc(C(=O)/C=C/c2cc(Br)c(O)cc2OC)ccc1OCC=C(C)C (stereo unspecified)
IC50 [1]: 7 µM | inhibition [2]: Dose-dependent effect

COc1cc(O)c(Br)cc1/C=C/C(=O)c1cccc(N2CCCCC2)c1
IC50 [1]: 4.9 µM | inhibition [2]: Dose-dependent effect

C=C(C)C(C)c1cc(C(=O)/C=C/c2cc(Br)c(OC3CCCCO3)cc2O)ccc1OC (stereo unspecified)
IC50 [1]: 2.9 µM | inhibition [2]: Dose-dependent effect

COc1cc(O)c(Br)cc1/C=C/C(=O)c1ccc(N2CCCCC2)cc1
IC50 [1]: 2.6 µM | inhibition [2]: Dose-dependent effect

COc1cc(O)c(Br)cc1/C=C/C(=O)c1ccc(NC(=O)c2ccc(C(C)(C)C)cc2)cc1
IC50 [1]: 3.4 µM | inhibition [2]: Dose-dependent effect

COc1cc(O)c(Br)cc1/C=C/C(=O)c1ccc(N)cc1
IC50 [1]: 6.2 µM | inhibition [2]: Dose-dependent effect

COc1cc(O)c(Br)cc1/C=C/C(=O)c1ccc(OC)c(CC=C(C)C)c1
IC50 [1]: 2.9 µM | inhibition [2]: Dose-dependent effect

COc1cc(O)c(Br)cc1/C=C/C(=O)c1ccc(OS(=O)(=O)c2ccc(C)cc2)cc1
IC50 [1]: 2.7 µM | inhibition [2]: Dose-dependent effect

COc1cc(O)c(Br)cc1/C=C/C(=O)c1ccc(OCC(=O)O)cc1
IC50 [1]: > 30 µM

COc1cc(O)c(Br)cc1/C=C/C(=O)c1ccc(N(C)C)cc1
IC50 [1]: > 30 µM

CCOC(=O)CCCOc1ccc(C(=O)/C=C/c2cc(Br)c(O)cc2OC)cc1
IC50 [1]: 10.8 µM | inhibition [2]: Dose-dependent effect

COc1cc(O)c(Br)cc1/C=C/C(=O)c1ccc(O)c(CC=C(C)C)c1
IC50 [1]: 4.4 µM | inhibition [2]: Dose-dependent effect

COc1cc(O)c(Br)cc1/C=C/C(=O)c1ccc(OC(=O)c2ccc(Br)cc2)cc1
IC50 [1]: 2.3 µM | inhibition [2]: Dose-dependent effect

COc1cc(O)c(Br)cc1/C=C/C(=O)c1cc2c(cc1N(C)C)OCO2
IC50 [1]: 6.3 µM | inhibition [2]: Dose-dependent effect

COc1cc(O)c(Br)cc1/C=C/C(=O)c1ccccc1N1CCCCC1
IC50 [1]: 6.8 µM | inhibition [2]: Dose-dependent effect

COc1cc(O)c(Br)cc1/C=C/C(=O)c1ccc(-n2cccn2)cc1
IC50 [1]: 6 µM | inhibition [2]: Dose-dependent effect

C=CCN(CC=C)c1ccc(C(=O)/C=C/c2cc(Br)c(O)cc2OC)cc1
IC50 [1]: 3.4 µM | inhibition [2]: Dose-dependent effect

C=CCc1cc(C(=O)/C=C/c2cc(Br)c(O)cc2OC)ccc1O
IC50 [1]: 7.1 µM | inhibition [2]: Dose-dependent effect

COc1cc(O)c(Br)cc1/C=C/C(=O)c1ccc(O)cc1
IC50 [1]: 13.7 µM | inhibition [2]: Dose-dependent effect
